Reference: ChEMBL document CHEMBL1806382, “Special ergolines efficiently inhibit the chemokine receptor CXCR3 in blood” (Bioorg Med Chem Lett, 2011)

Key:
[1] = target: T1, C-X-C chemokine receptor type 3 (Homo sapiens, UniProt P49682); test: Displacement of radiolabeled CXCL11 from human CXCR3 expressed in CHO cells by scintillation proximity assay; type: cell-based
T1 sequence (P49682 whole entry): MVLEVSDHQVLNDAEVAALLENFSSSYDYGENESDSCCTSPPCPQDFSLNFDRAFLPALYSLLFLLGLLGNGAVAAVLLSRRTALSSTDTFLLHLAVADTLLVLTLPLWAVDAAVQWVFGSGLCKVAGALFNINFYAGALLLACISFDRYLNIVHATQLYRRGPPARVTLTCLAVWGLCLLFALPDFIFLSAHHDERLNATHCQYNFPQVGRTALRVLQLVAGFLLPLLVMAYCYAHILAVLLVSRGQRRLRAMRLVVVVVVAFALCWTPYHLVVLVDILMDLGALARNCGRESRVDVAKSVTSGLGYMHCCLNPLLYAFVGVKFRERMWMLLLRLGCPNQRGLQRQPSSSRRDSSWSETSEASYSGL

[2] = target: T1, C-X-C chemokine receptor type 3; test: Antagonist activity at human CXCR3 expressed in mouse L1.2 cells assessed as inhibition of ITAC-induced calcium mobilization by FLIPR assay; type: functional, cell-based
[3] = target: T2, C-X-C chemokine receptor type 3 (Mus musculus, UniProt O88410); test: Antagonist activity at mouse CXCR3 expressed in mouse L1.2 cells assessed as inhibition of ITAC-induced calcium mobilization by FLIPR assay; type: functional, cell-based
T2 sequence (O88410 whole entry): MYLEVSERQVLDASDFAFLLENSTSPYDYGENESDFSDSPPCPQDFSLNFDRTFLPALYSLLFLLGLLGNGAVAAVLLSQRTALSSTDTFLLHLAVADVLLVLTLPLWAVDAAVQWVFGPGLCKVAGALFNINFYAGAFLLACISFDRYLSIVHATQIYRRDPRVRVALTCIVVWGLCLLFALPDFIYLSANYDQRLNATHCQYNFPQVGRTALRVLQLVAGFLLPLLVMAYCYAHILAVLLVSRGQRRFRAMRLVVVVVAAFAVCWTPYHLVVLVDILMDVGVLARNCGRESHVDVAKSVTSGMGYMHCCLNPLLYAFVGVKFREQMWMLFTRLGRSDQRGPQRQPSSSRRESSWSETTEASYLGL

[4] = target: T3, C-X-C chemokine receptor type 3 (Rattus norvegicus, UniProt Q9JII9); test: Ex vivo receptor occupancy of CXCR3 in rat blood assessed as inhibition of ITAC binding after 1 hr by flow cytometry
T3 sequence (Q9JII9 whole entry): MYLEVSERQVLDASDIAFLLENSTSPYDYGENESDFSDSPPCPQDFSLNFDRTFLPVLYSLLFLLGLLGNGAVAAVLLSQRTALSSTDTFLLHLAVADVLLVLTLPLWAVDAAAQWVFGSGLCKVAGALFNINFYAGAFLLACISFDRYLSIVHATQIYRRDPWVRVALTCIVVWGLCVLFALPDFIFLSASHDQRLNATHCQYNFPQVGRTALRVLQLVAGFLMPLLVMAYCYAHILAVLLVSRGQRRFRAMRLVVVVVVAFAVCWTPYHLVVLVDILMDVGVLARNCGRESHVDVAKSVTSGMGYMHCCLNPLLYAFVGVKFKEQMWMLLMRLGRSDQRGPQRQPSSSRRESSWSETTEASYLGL
How it was run: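 Blood samples were pre-incubated with inhibitor, then I-TAC was added and incubation continued for 1 h at 37 °C. Samples were stained with fluorescence-labelled anti-CXCR3 antibodies, and lymphocyte fluorescence was read by flow cytometry. Restoration of anti-CXCR3 staining was compared with samples not given I-TAC. IC50 is the concentration giving 50% inhibition of I-TAC binding to CXCR3.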

Compound | IC50 [1] | IC50 [2] | IC50 [3] | IC50 [4]
NC(=O)[C@@H]1C=C2c3cccc4[nH]cc(c34)C[C@H]2N(C(=O)Nc2ccccc2)C1 | > 10000 nM | – | – | –
O=C([C@@H]1C=C2c3cccc4[nH]cc(c34)C[C@H]2N(C(=O)NCc2ccco2)C1)N1CCCC1 | 2600 nM | 10000 nM | – | –
O=C([C@@H]1C=C2c3cccc4[nH]cc(c34)C[C@H]2N(C(=O)Nc2ccccc2)C1)N1CC[C@H](O)C1 | 47 nM | 12 nM | 19 nM | –
CCN(CC)C(=O)[C@@H]1C=C2c3cccc4[nH]cc(c34)C[C@H]2N(C(=O)Nc2ccccc2)C1 | 51 nM | – | – | –
COCCN(CCOC)C(=O)[C@@H]1C=C2c3cccc4[nH]cc(c34)C[C@H]2N(C(=O)Nc2ccccc2)C1 | 305 nM | 187 nM | 437 nM | –
CN(C)C(=O)[C@@H]1C=C2c3cccc4[nH]cc(c34)C[C@H]2N(C(=O)Nc2ccccc2)C1 | 28 nM | 10 nM | 10 nM | –
O=C1CN(C(=O)[C@@H]2C=C3c4cccc5[nH]cc(c45)C[C@H]3N(C(=O)Nc3ccccc3)C2)CCN1 | 255 nM | 74 nM | – | –
CC(=O)N1CCN(C(=O)[C@@H]2C=C3c4cccc5[nH]cc(c45)C[C@H]3N(C(=O)Nc3ccccc3)C2)CC1 | 825 nM | 286 nM | – | –
CN1CCN(C(=O)[C@@H]2C=C3c4cccc5[nH]cc(c45)C[C@H]3N(C(=O)Nc3ccccc3)C2)CC1 | 131 nM | 83 nM | 112 nM | –
CC(C)OC(=O)Cn1cc2c3c(cccc31)C1=C[C@@H](C(=O)N3CCCC3)CN(C(=O)Nc3ccccc3)[C@@H]1C2 | – | – | 53 nM | –
CN(C)Cc1ccc(NC(=O)N2C[C@H](C(=O)N3CCCC3)C=C3c4cccc5[nH]cc(c45)C[C@H]32)cc1 | – | 5400 nM | – | –
O=C([C@@H]1C=C2c3cccc4[nH]cc(c34)C[C@H]2N(C(=O)NC2CCCC2)C1)N1CCCC1 | 160 nM | 73 nM | 81 nM | –
O=C([C@@H]1C=C2c3cccc4[nH]cc(c34)C[C@H]2N(C(=O)Nc2ccccc2)C1)N1CCNCC1 | 1010 nM | 457 nM | 1730 nM | –
CN(C)CCCNC(=O)N1C[C@H](C(=O)N2CCCC2)C=C2c3cccc4[nH]cc(c34)C[C@H]21 | – | > 10000 nM | – | –
CN(C)Cc1ccccc1NC(=O)N1C[C@H](C(=O)N2CCCC2)C=C2c3cccc4[nH]cc(c34)C[C@H]21 | – | > 10000 nM | – | –
CNC(=O)N1C[C@H](C(=O)N2CCCC2)C=C2c3cccc4[nH]cc(c34)C[C@H]21 | > 10000 nM | > 10000 nM | – | –
O=C([C@@H]1C=C2c3cccc4[nH]cc(c34)C[C@H]2N(C(=O)Nc2ccc(F)cc2)C1)N1CCCC1 | 7 nM | 4 nM | 4 nM | –
O=C([C@@H]1C=C2c3cccc4[nH]cc(c34)C[C@H]2N(C(=O)Nc2ccccc2)C1)N1C=CCCC1 | 12 nM | 4 nM | 2 nM | –
CN(C)Cc1cccc(NC(=O)N2C[C@H](C(=O)N3CCCC3)C=C3c4cccc5[nH]cc(c45)C[C@H]32)c1 | – | 6200 nM | – | –
O=C([C@@H]1C=C2c3cccc4[nH]cc(c34)C[C@H]2N(C(=O)Nc2ccccc2)C1)N1CC[C@@H](O)C1 | 61 nM | 22 nM | – | –
COc1ccc(NC(=O)N2C[C@H](C(=O)N3CCCC3)C=C3c4cccc5[nH]cc(c45)C[C@H]32)cc1 | 393 nM | 89 nM | – | –
O=C([C@@H]1C=C2c3cccc4[nH]cc(c34)C[C@H]2N(C(=O)NCc2ccccc2)C1)N1CCCC1 | 2200 nM | 2200 nM | – | –
O=C([C@@H]1C=C2c3cccc4[nH]cc(c34)C[C@H]2N(C(=O)NC2CCCCCC2)C1)N1CCCC1 | 28 nM | 14 nM | 16 nM | –
COc1cccc(NC(=O)N2C[C@H](C(=O)N3CCCC3)C=C3c4cccc5[nH]cc(c45)C[C@H]32)c1 | 278 nM | 27 nM | 74 nM | –

Compound | IC50 [1] | IC50 [2] | IC50 [3] | IC50 [4]
O=C([C@@H]1C=C2c3cccc4[nH]cc(c34)C[C@H]2N(C(=O)Nc2ccccc2)C1)N1CCS(=O)(=O)CC1 | 400 nM | 67 nM | 534 nM | –
O=C([C@@H]1C=C2c3cccc4[nH]cc(c34)C[C@H]2N(C(=O)NC2CCCCC2)C1)N1CCCC1 | 24 nM | 11 nM | 31 nM | –
O=C([C@@H]1C=C2c3cccc4[nH]cc(c34)C[C@H]2N(C(=O)c2ccccc2)C1)N1CCCC1 | > 10000 nM | 6120 nM | – | –
O=C([C@@H]1C=C2c3cccc4[nH]cc(c34)C[C@H]2N(C(=O)Nc2cccs2)C1)N1CCCC1 | 37 nM | 8 nM | 10 nM | –
O=C([C@@H]1C=C2c3cccc4[nH]cc(c34)C[C@H]2N(C(=O)Nc2ccccc2)C1)N1CCC1 | – | – | 14 nM | –
O=C([C@@H]1C=C2c3cccc4[nH]cc(c34)C[C@H]2N(C(=O)Nc2ccccc2)C1)N1CC[C@@H](O)[C@@H](O)C1 | 50 nM | 200 nM | 40 nM | –
O=C([C@@H]1C=C2c3cccc4c3c(cn4CCN3CCCCC3)C[C@H]2N(C(=O)Nc2ccccc2)C1)N1CCCC1 | 2 nM | 5 nM | 3 nM | 16 nM
O=C([C@@H]1C=C2c3cccc4[nH]cc(c34)C[C@H]2N(C(=O)Nc2ccsc2)C1)N1CCCC1 | 26 nM | 7 nM | 11 nM | –
COc1ccccc1NC(=O)N1C[C@H](C(=O)N2CCCC2)C=C2c3cccc4[nH]cc(c34)C[C@H]21 | 523 nM | 60 nM | – | –
O=C([C@@H]1C=C2c3cccc4[nH]cc(c34)C[C@H]2N(C(=O)Nc2ccccc2)C1)N1CC=CC1 | 17 nM | 3 nM | 3 nM | –
CC1CN(C(=O)[C@@H]2C=C3c4cccc5[nH]cc(c45)C[C@H]3N(C(=O)Nc3ccccc3)C2)CC(C)O1 (stereo partly drawn) | 1160 nM | 216 nM | – | –
O=C([C@@H]1C=C2c3cccc4[nH]cc(c34)C[C@H]2N(C(=O)Cc2ccccc2)C1)N1CCCC1 | 427 nM | 170 nM | – | –
CCNC(=O)[C@@H]1C=C2c3cccc4[nH]cc(c34)C[C@H]2N(C(=O)Nc2ccccc2)C1 | 379 nM | 71 nM | 90 nM | –
O=C([C@@H]1C=C2c3cccc4c3c(cn4CCN3CCCC3)C[C@H]2N(C(=O)Nc2ccccc2)C1)N1CCCC1 | 3 nM | 3 nM | 2 nM | 14 nM
O=C([C@@H]1C=C2c3cccc4[nH]cc(c34)C[C@H]2N(C(=O)NC2CCC(O)CC2)C1)N1CCCC1 (stereo partly drawn) | > 10000 nM | 9480 nM | – | –
O=C([C@@H]1C=C2c3cccc4[nH]cc(c34)C[C@H]2N(C(=O)Nc2ccccc2)C1)N1CCOCC1 | 22 nM | – | 12 nM | –
O=C([C@@H]1C=C2c3cccc4[nH]cc(c34)C[C@H]2N(C(=O)Nc2cc[nH]c2)C1)N1CCCC1 | > 10000 nM | > 10000 nM | – | –
O=C([C@@H]1C=C2c3cccc4[nH]cc(c34)C[C@H]2N(C(=O)Nc2ccccc2)C1)N1CCCCCC1 | 81 nM | 14 nM | 13 nM | –
CN1CCN(CCn2cc3c4c(cccc42)C2=C[C@@H](C(=O)N4CCCC4)CN(C(=O)Nc4ccccc4)[C@@H]2C3)CC1 | 5 nM | 5 nM | 3 nM | 23 nM
O=C([C@@H]1C=C2c3cccc4[nH]cc(c34)C[C@H]2N(C(=O)Nc2cccc(F)c2)C1)N1CCCC1 | 4 nM | 3 nM | 2 nM | –
O=C([C@@H]1C=C2c3cccc4c3c(cn4CCN3CCOCC3)C[C@H]2N(C(=O)Nc2ccccc2)C1)N1CCCC1 | 24 nM | 8 nM | 5 nM | 40 nM
CN(CCO)C(=O)[C@@H]1C=C2c3cccc4[nH]cc(c34)C[C@H]2N(C(=O)Nc2ccccc2)C1 | 66 nM | 12 nM | 9 nM | –
O=C([C@@H]1C=C2c3cccc4[nH]cc(c34)C[C@H]2N(C(=O)Nc2ccccc2F)C1)N1CCCC1 | – | – | 16 nM | –
